A selection: hits, their analogues and other compounds. The true share with any hit is near 0.94%.
PKA-R1A activ: PKA-R1A complex activation; P00514+P68181; activation, % at 11.4 µM; AID 504707; 0.083% of 340,000 active; PKA-R1A dissociation, Cy5-IP20 fluorescence polarization; scaled: DMSO 0%, 113 µM cGMP 100%;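 active means percent activation above the mean of all tested compounds plus 3 SD, cut at about 19% in these data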;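 further: higher means more PKAc released from R1A so a rise in polarization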
UCH37 inh: human UCH37 deubiquitinating enzyme inhibition; 0.33% of 330,000 active; AID 588478; purified proteasome/UCH37, Ub-AMC cleavage fluorescence; Q9Y5K5; inhibition, % (test concentration not listed);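 active means mean inhibition over replicate wells above about 20%, limit read from the data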;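 further: 0% = compound-free wells with enzyme and 100% = wells lacking proteasome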
Target sequence (Q9Y5K5 whole entry, looked up): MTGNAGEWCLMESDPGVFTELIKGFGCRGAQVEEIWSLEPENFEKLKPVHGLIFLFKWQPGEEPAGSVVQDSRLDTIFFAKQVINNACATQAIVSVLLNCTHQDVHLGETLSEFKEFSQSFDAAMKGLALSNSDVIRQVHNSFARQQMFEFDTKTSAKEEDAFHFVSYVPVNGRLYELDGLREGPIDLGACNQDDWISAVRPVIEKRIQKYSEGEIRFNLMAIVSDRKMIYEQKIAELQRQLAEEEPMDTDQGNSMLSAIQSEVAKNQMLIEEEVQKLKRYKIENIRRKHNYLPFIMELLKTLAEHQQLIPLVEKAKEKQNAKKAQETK
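Schedule: 30 min plus 25 min, room temperature / Material: human UCH37 within purified proteasomes / Technique: AMC fluorescence intensity at 355/460 nm / Buffer or medium: pH 7.4 Tris-HCl (50 mM) with ovalbumin, ATP-MgCl2, DTT / Controls: wells without proteasome as full block, compound-free enzyme plus substrate as uninhibited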
PKA-R2B activ: PKA-R2B complex activation; P22694+P31323; 0.079% of 340,000 active; PKA-R2B holoenzyme dissociation, Cy5-IP20 fluorescence polarization; R2B truncated from residue 108, S112A mutant; 0% DMSO only, 100% 113 µM cGMP; activation, % at 11.4 µM;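 active means activation above a cutoff set at the mean over all compounds plus 3 SD, cut at about 18% in these data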;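 further: higher means more holoenzyme dissociation and a rise in polarization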
aDG glyco act: alpha-DG glycosylation activation; 0.22% of 360,000 active; AID 624168; activation, % at 10 µM; Pro5-aDG cells, alpha-DG glycosylation AlphaScreen (IIH6); 0% Pro5, 100% B10-LARGE cell signal;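 active means activation of at least 8% versus controls, or a plate z-score of at least 8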;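 further: Pro5 are CHO cells carrying HIG-tagged alpha-DG that lacks glycosylation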
Fh CTSL1 inh: blocks F. hepatica cathepsin L1 in PFM18AAP counter-screen; recombinant F. hepatica cathepsin L1, Z-Leu-Arg-MCA fluorescence; inhibition, % at 5.96 µM; 0.49% of 300,000 active;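 active means inhibition above the mean of all tested compounds plus 3 SD, set per screening campaign, cut at about 17% in these data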;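 further: 0% = plate median of test compound wells and 100% = 1 µM Z-Phe-Ala-diazomethylketone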
R2B FP artifact: fluorescence polarization artifact in PKA-R2B activator counter-screen; 6% of 270 active; shares compounds with PKA-R2B activ; AID 504796; activation, % at 11.4 µM; FP artifact counterscreen; in the data active means activation above about 20%;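 further: Cy5 labelled IP20 peptide probe with compound but no PKA protein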
PKA-R2B confirm: PKA-R2B complex activation, confirmation | 9% of 270 active | AID 504797 | shares compounds with PKA-R2B activ | fluorescence polarization | activation, % at 11.4 µM; in the data active means activation above about 19%
Starred values were filed as active, the others as inactive; i = inactive; · = not tested or not shown.

SMILES	PKA-R1A activ	UCH37 inh	PKA-R2B activ	aDG glyco act	Fh CTSL1 inh	R2B FP artifact	PKA-R2B confirm
NC(=NOC(=O)Cc1cccs1)c1ccc([N+](=O)[O-])cc1	·	-3	·	·	·	·	·
COCCNC(=O)C(=O)NN=C(C)CC(=O)Nc1cccnc1	·	2	·	·	·	·	·
COc1cc(C=NNC(=O)/C(=C/c2ccccc2)CCO)ccc1O	·	4	·	·	·	·	·
COc1ccc(CC(=O)OCC(=O)NC2CCCCC2)cc1OC	-5	2	18*	0	·	1	-2
CCNC(=S)NNc1nc(N2CCOCC2)nc(N2CCOCC2)n1	-10	0	19*	0	-2	1	1
CCOc1c(Br)cc(/C=C(\C#N)C(=O)NC2CC2)cc1OC	1	4	19*	1	1	4	2
COCCN(C(=O)COC(=O)/C=C/c1cccs1)c1c(N)n(Cc2ccccc2)c(=O)[nH]c1=O	6	3	23*	0	-2	2	2
CS(=O)(=O)N(CC(=O)NN=Cc1cccs1)c1cccc(Cl)c1Cl	·	3	·	·	·	·	·
Cc1cc(C)c(OCCn2ccnc2)c(C)c1	-8	2	18*	0	·	8	7
S=C(Nc1ccc(Cl)cc1)N(CCCN1CCOCC1)Cc1cccs1	-1	3	22*	0	-3	2	5
O=S(=O)(O)c1cc(Cl)cc(N=Nc2ccc(O)cc2O)c1O	2	·	3	0	·	·	·
Cc1ccc(Cn2c(CN3CC(C)OC(C)C3)nc3c2c(=O)n(C)c(=O)n3C)cc1 (centres undefined)	-6	3	19*	0	0	3	1
Brc1ccc(/C=N/Nc2ncnc3c2cnn3Cc2ccccc2)cc1	-4	·	22*	0	-2	-1	3
O=C(O)CC(Cc1ccc(Cl)cc1)C(=O)Nc1ccc([N+](=O)[O-])cc1 (centres undefined)	3	7	19*	2	-2	-4	-1
CC(CC(=O)Nc1ccc(Cl)c(C(F)(F)F)c1)=NNC(=O)c1cnccn1	·	3	·	·	·	·	·
Cn1c(C=NNC(=O)c2ccccc2Br)nc2ccccc21	·	-17	·	·	·	·	·
CCC(NC(=O)OCc1ccccc1)C(=O)Oc1ccc2ccc(=O)oc2c1 (centres undefined)	-15	i	19*	0	-10	0	3
NC(=O)CN1C(=O)C(O)(CC(=O)/C=C\C=C\c2ccccc2)c2ccccc21 (centres undefined)	-2	·	-1	0	3	·	·
COCC(=O)Nc1cccc(C(F)(F)F)c1	6	5	19*	0	-3	0	-1
CCOC(=O)C(=NNc1ccccc1)Sc1nnc(CCc2ccccc2)n1-c1ccccc1	·	4	·	·	·	·	·
O=C(CSCc1ccc(Cl)cc1Cl)Nc1ccc(O)cc1C(=O)O	3	0	-1	0	-3	·	·
O=S(=O)(Nc1cc2nc3ccccc3nc2n1Cc1ccccc1)c1ccc(Cl)cc1	-5	-69	22*	2	-3	1	7
NS(=O)(=O)c1ccc(CCNC(=O)c2ccc(Cl)c(S(=O)(=O)N3CCCCC3)c2)cc1	0	4	18*	0	·	4	6
C=CCn1c(SCc2cc(C(C)=O)ccc2OCC)nc2ccccc2c1=O	6	-2	19*	0	1	0	-1
CC(O)C(NS(=O)(=O)c1ccc(Cl)cc1)C(=O)OCC(=O)c1ccc2c(c1)NC(=O)CO2 (centres undefined)	-7	2	15	0	·	·	·
SMILES	PKA-R1A activ	UCH37 inh	PKA-R2B activ	aDG glyco act	Fh CTSL1 inh	R2B FP artifact	PKA-R2B confirm
Cn1cc(C(Cc2ccccc2)=NO)c2ccccc21	·	0	·	·	·	·	·
O=C(c1ccco1)N1CCN(S(=O)(=O)N2CCOCC2)CC1	12	2	7	0	-2	·	·
Cc1ccc(N2C(=O)C3ON(c4ccccc4)C(c4ccncc4)C3C2=O)cc1 (centres undefined)	3	2	20*	0	1	2	3
CCn1c(=O)c(C(=O)NNS(=O)(=O)c2ccc(Cl)cc2)c(O)c2ccccc21	-2	3	18*	0	-2	-3	-2
CCOc1ccc(NC(=O)CSc2nnnn2-c2ccc(C(N)=O)cc2)cc1	-13	-1	21*	0	2	2	-1
Cc1onc(-c2ccccc2)c1C(=O)Nc1ccc(Br)cc1Cl	2	1	19*	0	-3	6	0
CC(=O)c1ccc(OCC(=O)Nc2nnc(C3CC3)s2)cc1	0	·	20*	0	·	5	2
Cn1c(CCCOc2ccc(Cl)cc2Cl)nnc1SCC(=O)Nc1nccs1	-1	1	20*	2	-1	0	2
Cc1cc(C)n2nc(SCC(=O)N(C)c3c(N)n(Cc4ccccc4)c(=O)[nH]c3=O)nc2n1	-5	4	-2	0	2	·	·
CCOc1ccc(CC2NCCc3cc(OCC)c(OCC)cc32)cc1OCC (centres undefined)	8	-12	20*	0	-5	2	5
C#CCNC(=O)C1=C[C@@H](c2ccc3c(c2)OCO3)C[C@@H](OCc2ccc(CO)cc2)O1	0	2	21*	0	1	0	-2
O=C(NC1CCCCC1)c1c(O)nc2sccn2c1=O	4	2	20*	0	3	8	0
O=C(NC(Cc1ccccc1)C(=O)O)/C(=C/c1ccc(F)cc1)NC(=O)c1ccccc1 (centres undefined)	-8	3	-3	0	-1	·	·
Cn1nc(C(F)(F)F)c(C(=O)Nc2ccc(F)cc2)c1Cl	-1	5	20*	0	-1	-2	2
COc1ccc(N(C(=O)c2snc(C(N)=O)c2N)C(C(=O)NC2CCCC2)c2cccs2)cc1OC (centres undefined)	1	-8	-13	0	2	·	·
CCOc1cc(/C=N\NC(=O)c2ccc(C)nc2)cc([N+](=O)[O-])c1O	-14	·	-2	0	4	·	·
CCN1/C(=C/c2ccc3cc(C)ccc3[n+]2CC)Sc2cc(C)c(C)cc21	0	11	-8	4	·	·	·
CC(NC(=O)Cc1ccc(F)cc1)c1ccc(F)cc1 (centres undefined)	2	2	19*	0	-1	1	6
CCOC(=O)c1c(C)[nH]c(N=Nc2ccc(C)cc2C)c1C	0	4	-7	0	1	·	·
COc1ccc(S(=O)(=O)N[C@H](C(=O)O)C(C)C)cc1	10	-3	19*	0	3	4	4
C#CCOCCOCCOCCNc1nc(N2CCN(C(=O)Cn3cc(CC(C)O)nn3)CC2)nc(N2CCN(C(=O)[C@H]([C@@H](C)O)n3cc(CCCCN)nn3)CC2)n1 (some centres undefined)	-4	-1	-5	0	·	·	·
COc1ccc(S(=O)(=O)Nc2ccc(NC(C)=O)cc2)cc1Br	2	0	22*	0	-4	2	3
Cc1cccc(OCC(=O)Oc2ccc(Cl)cc2)c1	-8	1	-5	0	-5	·	·
